Ten molecules from ChEMBL document CHEMBL2016521, “Preparation, gram-negative antibacterial activity, and hydrolytic stability of novel siderophore-conjugated monocarbam diols” (ACS Med Chem Lett, 2011) can be followed below.

Values after ≈ are worked out from the molar mass of the structure shown.

In data set [1] the test system is Pseudomonas aeruginosa. Nature of the data set: Antibacterial activity against Pseudomonas aeruginosa isolate 1091-05. It is filed as functional.
The test system of data set [2] is Klebsiella pneumoniae. Kind of data set: Antibacterial activity against Klebsiella pneumoniae 1000-02. In kind it is functional.
Data set [3] has as its system Acinetobacter baumannii. Kind of data set: Antibacterial activity against Acinetobacter baumannii AB-3167. In kind it is functional.
For data set [4], the system named is Pseudomonas aeruginosa. Nature of the data set: Antibacterial activity against Pseudomonas aeruginosa. In kind it is functional.
Data set [5] has as its system Pseudomonas aeruginosa. Nature of the data set: Antibacterial activity against imipenem-sensitive Pseudomonas aeruginosa isolate 1091-05 infected in sc dosed neutropenic-C3H/HeN mouse assessed as mouse survival administered 4 hrs post infection followed by BID dosing for two days measured on day 10. It is filed as functional. The following applies: isolate 1091-05, sc, read-out: PD50.

The test system of data set [6] is Serratia marcescens. Kind of data set: Antimicrobial activity against Serratia marcescens. In kind it is functional.
Data set [7] relates to Pseudomonas aeruginosa. Nature of the data set: Antibacterial activity against imipenem-sensitive Pseudomonas aeruginosa isolate 1091-05 infected in ip dosed SF-1 mouse assessed as survival of animal administered 0.5 and 4 hrs post infected measured on day 4. As to conditions: isolate 1091-05, ip, read-out: PD50. In kind it is functional.
Data set [8] concerns Citrobacter freundii. Nature of the data set: Antimicrobial activity against Citrobacter freundii. It is filed as functional.
For data set [9], the system named is Klebsiella aerogenes. Nature of the data set: Antimicrobial activity against Enterobacter aerogenes. In kind it is functional.
The test system of data set [10] is Stenotrophomonas maltophilia. Nature of the data set: Antimicrobial activity against Stenotrophomonas maltophilia. It is filed as functional.
For data set [11], the system named is Acinetobacter sp. Nature of the data set: Antimicrobial activity against Acinetobacter sp. It is filed as functional.
Data set [12] is described as follows: Plasma protein binding in human. In kind it is ADME, cell-free. As to conditions: read-out: PPB (converted).
A short description of data set [13]: Fraction unbound in mouse plasma at 1 uM by LC-MS/MS analysis. It is filed as ADME, cell-free.
Data set [14] can be described thus: Chemical stability of the compound in phosphate buffer at pH 6 at 1 uM after 24 hrs by HPLC analysis. The following applies: pH 6, 24 h. In kind it is physicochemical. The essentials: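 Hydrolytic stability of the β-lactam ring was measured in aqueous buffer at pH 6.0 and 37 °C.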
Data set [15] can be described thus: Chemical stability of the compound in phosphate buffer at pH 8 assessed as drug degradation at 1 uM after 100 hrs by HPLC analysis. It is filed as physicochemical. As to conditions: read-out: Drug degradation. Put shortly:
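Hydrolytic β-lactam ring-opening was followed in aqueous buffer at pH 8.0 and 37 °C over a 100 h incubation. The read-out was percent degradation.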

The subject of data set [16] is Pseudomonas aeruginosa. Nature of the data set: Antibacterial activity against low inoculum imipenem-sensitive Pseudomonas aeruginosa isolate 1091-05 infected in sc dosed neutropenic-C3H/HeN mouse assessed as mouse survival administered 4 hrs post infection followed by BID dosing for two days measured on day 10. In kind it is functional. The following applies: isolate 1091-05, sc, read-out: PD50.

As usually defined, the MIC is the lowest concentration found to suppress growth. A high value points to a less susceptible organism. Molecule `CCN(CC)CCn1c(-c2cc(=O)c(O)c[nH]2)nn(S(=O)(=O)[N-]C(=O)N2C[C@H](NC(=O)/C(=N\OC(C)(C)C(=O)[O-])c3csc(N)n3)C2=O)c1=O.[Na+].[Na+]` registered an MIC in data set [1] of 1 µg/mL.
On to `Cc1cc(Cn2c(-c3cc(=O)c(O)c[nH]3)nn(S(=O)(=O)[N-]C(=O)N3C[C@H](NC(=O)/C(=N\OC(C)(C)C(=O)[O-])c4csc(N)n4)C3=O)c2=O)no1.[Na+].[Na+]`, for which it took 2 µg/mL to inhibit growth in data set [1] (MIC).
A word on the MIC90: it is the lowest concentration that inhibits either 90% of growth or 90% of the strains tested, depending on the study. `CC(C)(O/N=C(\C(=O)N[C@H]1CN(C(=O)[N-]S(=O)(=O)n2nc(-c3cc(=O)c(O)c[nH]3)n(C[C@H](O)CO)c2=O)C1=O)c1csc(N)n1)C(=O)[O-].[Na+].[Na+]`: the MIC came to 0.125 µg/mL in data set [1], 0.5 µg/mL in data set [2] and 0.5 µg/mL in [3]. The MIC90 in data set [4] was found to be 1 µg/mL. In data set [5], the ED50 was found to be 18.6 mg/kg.
In the case of `COCCn1c(-c2cc(=O)c(O)c[nH]2)nn(S(=O)(=O)[N-]C(=O)N2C[C@H](NC(=O)/C(=N\OC(C)(C)C(=O)[O-])c3csc(N)n3)C2=O)c1=O.[Na+].[Na+]`, the MIC in data set [1] was found to be 0.5 µg/mL; in [2], 0.5 µg/mL; in data set [3], 4 µg/mL. Further, the MIC90 in data set [4] is 1 µg/mL. Moreover, the ED50 in [5] was above 70.8 mg/kg.
Consider `C[C@H](O)Cn1c(-c2cc(=O)c(O)c[nH]2)nn(S(=O)(=O)[N-]C(=O)N2C(=O)[C@@H](NC(=O)/C(=N\OC(C)(C)C(=O)[O-])c3csc(N)n3)[C@@H]2C)c1=O.[Na+].[Na+]`, for which the figures for the MIC in data set [1], in data set [2] and in data set [3] were 0.25 µg/mL, 1 µg/mL and 4 µg/mL, respectively. For the same molecule, in [4], the MIC90 was determined as 0.5 µg/mL. Moreover, the ED50 in data set [5] came to 21.3 mg/kg.
In general, MIC50 refers to the lowest concentration that inhibits either 50% of growth or 50% of the strains tested, depending on the study. Take `C[C@H]1[C@H](NC(=O)/C(=N\OC(C)(C)C(=O)O)c2csc(N)n2)C(=O)N1S(=O)(=O)O` [AZTREONAM]: the MIC50 in data set [6] was 0.5 µg/mL (≈ 1.15 µM); in [8], 0.25 µg/mL (≈ 0.574 µM); in [10], above 64 µg/mL; in [11] it was 32 µg/mL (≈ 73.5 µM). For the same molecule, the MIC90 in data set [6] is above 64 µg/mL; in data set [8], 64 µg/mL (≈ 147 µM); in data set [9] it was 64 µg/mL (≈ 147 µM); in data set [10] it was above 64 µg/mL; in [11], above 64 µg/mL. For the same molecule, the minimal inhibitory concentration (MIC) was found to be 8 µg/mL (≈ 18.4 µM) in data set [1] and 32 µg/mL (≈ 73.5 µM) in data set [3]. Also, the results for the ED50 in data set [7] and in [5] were above 50 mg/kg and above 200 mg/kg, respectively.
On to `COCC1=C(C(=O)O)N2C(=O)[C@@H](NC(=O)/C(=N\OC)c3csc(N)n3)[C@H]2SC1` [CEFPODOXIME], for which the fraction unbound in [12] was 0.75.
With `CC(C)(O/N=C(\C(=O)N[C@H]1CN(C(=O)[N-]S(=O)(=O)n2nc(-c3cc(=O)c(O)c[nH]3)n(CC(F)(F)F)c2=O)C1=O)c1csc(N)n1)C(=O)[O-].[Na+].[Na+]`, the MIC in [1] was determined as 0.25 µg/mL.
With `Cn1c(-c2cc(=O)c(O)c[nH]2)nn(S(=O)(=O)[N-]C(=O)N2C[C@H](NC(=O)/C(=N\OC(C)(C)C(=O)[O-])c3csc(N)n3)C2=O)c1=O.[Na+].[Na+]`, the figures for the minimum inhibitory concentration (MIC) in data set [1], in data set [2] and in data set [3] were 0.5 µg/mL, 0.5 µg/mL and 1 µg/mL, respectively. Further, in [4], the MIC90 is 2 µg/mL. Further, the ED50 in data set [7] is 4 mg/kg; in [5], above 150 mg/kg. This molecule also yielded a fraction unbound at 1 µM in data set [13] of 0.26.
As to `C[C@H]1[C@H](NC(=O)/C(=N\OC(C)(C)C(=O)[O-])c2csc(N)n2)C(=O)N1C(=O)[N-]S(=O)(=O)n1nc(-c2cc(=O)c(O)c[nH]2)n(C[C@@H](O)CO)c1=O.[Na+].[Na+]`, the MIC in data set [1] amounted to 0.25 µg/mL; in data set [2], 0.5 µg/mL; in data set [3], 2 µg/mL. The molecule also showed an MIC90 in data set [4] of 0.5 µg/mL. Also, the Stability entry in data set [14] is “Stable”. Also, the degraded at 100 h, 1 µM in data set [15] was determined as 20%. Further, in data set [13], the fraction unbound at 1 µM is 0.51. In [16], the ED50 was found to be 1.4 mg/kg.
